Activity calls are given as the source filed them. No cut-off for these calls is given here.
Key:
[1] = Drug uptake in pre-cannulated Sprague-Dawley rat prostate gland at 10 mg/kg administered via oral gavage after 24 hrs by LC-MS/MS analysis; format: ADME, organism-based; conditions: read-out: Drug uptake
Method in brief: (§1)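 After one 10 mg/kg oral gavage to SD rats (n = 4 per group), red blood cells, brain, lung, liver, kidney and prostate were harvested at 24 h. Drug levels were quantified by LC-MS/MS.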

[2] = Terminal half-life in pre-cannulated Sprague-Dawley rat at 10 mg/kg administered via oral gavage after 0.5 to 24 hrs by LC-MS/MS analysis; format: ADME, organism-based; conditions: in vivo, read-out: beta t1/2 (converted)
Method in brief: (§2)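 A single 10 mg/kg oral gavage was given to SD rats (n = 4 per group). Vehicle was 90:10 olive oil/EtOH or 95:5 PEG400/Tween80, depending on the analog. Plasma was collected periodically and drug was measured by LC-MS/MS; data are mean ± SEM.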

[3] = Tmax in pre-cannulated Sprague-Dawley rat at 2 mg/kg, iv after […] to 8 hrs by LC-MS/MS analysis; format: ADME, organism-based; conditions: in vivo
Method in brief: (§3)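 SD rats (n = 3–4 per group) received a single 2 mg/kg i.v. injection in PEG400/EtOH/Tween80/H2O (40:10:3:47). Plasma was sampled periodically and drug was quantified by LC-MS/MS. t1/2, Cl, Cmax and AUC were reported as mean ± SEM.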

[4] = Tmax in pre-cannulated Sprague-Dawley rat at 10 mg/kg administered via oral gavage after 0.5 to 24 hrs by LC-MS/MS analysis; format: ADME, organism-based; conditions: in vivo; method in brief: as §2
[5] = Cytotoxicity against human PC3 cells assessed as reduction in cell viability after 24 hrs by WST-1 assay; format: functional, cell-based; conditions: PC-3, 24 h
Method in brief: (§4)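 Cells were exposed to compound for 24 h (n = 3–4), and viability was read as mitochondrial activity by WST-1. IC50 and IC90 were derived from concentration–response curves and reported as mean ± SEM.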

[6] = AUC(0 to t) in pre-cannulated Sprague-Dawley rat at 10 mg/kg administered via oral gavage after 0.5 to 24 hrs by LC-MS/MS analysis; format: ADME, organism-based; design: time upper 24 hr, time lower 0.5 hr, dose 10 mg/kg, route oral; conditions: in vivo; method in brief: as §2
PC-3 [7] = experiment: Antitumor activity against human PC3 cells xenografted in athymic NCr-nu/nu mouse assessed as tumor growth inhibition at 10 mg/kg, qd administered via oral gavage measured every 2 to 3 days; format: functional, organism-based
Method in brief: (§5)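 Nude mice with palpable subcutaneous PC-3 tumors (n = 9–11 per group) were dosed once daily by oral gavage. Study 1 used 3 or 10 mg/kg in 95:5 olive oil/EtOH vehicle; study 2 used 10 or 30 mg/kg in 95:5 PEG400/Tween80 vehicle. Tumor volume and body weight were measured periodically. Tumor growth was analysed by a repeated-measures linear mixed model with autoregressive covariance; weight change by one-way ANOVA with Sidak's test.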

[8] = Clearance in pre-cannulated Sprague-Dawley rat at 2 mg/kg, iv after […] to 8 hrs by LC-MS/MS analysis; format: ADME, organism-based; conditions: in vivo; method in brief: as §3
[9] = Drug uptake in tumor of human PC3 cells xenografted in athymic NCr-nu/nu mouse at 10 mg/kg, qd administered via oral gavage measured 24 hrs post last dose by LC-MS/MS analysis; format: ADME, organism-based, Neoplasm, PC-3; conditions: read-out: Drug uptake
Method in brief: (§6)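 Tumors were harvested at the end of daily oral-gavage xenograft studies in nude mice bearing PC-3 tumors (3, 10 or 30 mg/kg). Drug accumulation in tumor was measured by LC-MS/MS and reported as mean ± SEM.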

[10] = Drug uptake in pre-cannulated Sprague-Dawley rat RBC at 10 mg/kg administered via oral gavage after 24 hrs by LC-MS/MS analysis; format: ADME, organism-based, Erythrocyte; conditions: red blood cells, read-out: Drug uptake; method in brief: as §1
Plasma [11] = experiment: Drug uptake in pre-cannulated Sprague-Dawley rat plasma at 10 mg/kg administered via oral gavage after 1 hr by LC-MS/MS analysis; format: ADME, organism-based; conditions: in vivo; method in brief: as §2
[12] = Drug uptake in tumor of human PC3 cells xenografted in athymic NCr-nu/nu mouse at 3 mg/kg, qd administered via oral gavage measured 24 hrs post last dose by LC-MS/MS analysis; format: ADME, organism-based, Neoplasm, PC-3; conditions: read-out: Drug uptake; method in brief: as §6
Mus musculus [13] = experiment: Toxicity in athymic NCr-nu/nu mouse xenografted with human PC3 cells assessed as change in body weight at 10 mg/kg administered via oral gavage measured every 2 to 3 days; format: organism-based, PC-3; conditions: in vivo; method in brief: as §5
[14] = Cmax in pre-cannulated Sprague-Dawley rat at 2 mg/kg, iv after […] to 8 hrs by LC-MS/MS analysis; format: ADME, organism-based; design: dose 2 mg/kg, route intravenous; conditions: in vivo; method in brief: as §3
[15] = Terminal half-life in pre-cannulated Sprague-Dawley rat at 2 mg/kg, iv after […] to 8 hrs by LC-MS/MS analysis; format: ADME, organism-based; conditions: in vivo, read-out: beta t1/2 (converted); method in brief: as §3
[16] = Octanol-buffer partition co-efficient, log D of the compound at 100 uM at pH 7.4 by shake-flask method; format: physicochemical
Mus musculus [17] = experiment: Toxicity in athymic NCr-nu/nu mouse xenografted with human PC3 cells assessed as change in body weight at 3 mg/kg administered via oral gavage measured every 2 to 3 days; format: organism-based, PC-3; conditions: in vivo; method in brief: as §5
[18] = Drug uptake in pre-cannulated Sprague-Dawley rat liver at 10 mg/kg administered via oral gavage after 24 hrs by LC-MS/MS analysis; format: ADME, organism-based; conditions: read-out: Drug uptake; method in brief: as §1
[19] = Drug uptake in pre-cannulated Sprague-Dawley rat brain at 10 mg/kg administered via oral gavage after 24 hrs by LC-MS/MS analysis; format: ADME, organism-based; conditions: read-out: Drug uptake; method in brief: as §1
PC-3 [20] = experiment: Antitumor activity against human PC3 cells xenografted in athymic NCr-nu/nu mouse assessed as tumor growth inhibition at 3 mg/kg, qd administered via oral gavage measured every 2 to 3 days; format: functional, organism-based; method in brief: as §5
[21] = Drug uptake in pre-cannulated Sprague-Dawley rat lung at 10 mg/kg administered via oral gavage after 24 hrs by LC-MS/MS analysis; format: ADME, organism-based; conditions: read-out: Drug uptake; method in brief: as §1
[22] = Oral bioavailability in pre-cannulated Sprague-Dawley rat at 10 mg/kg administered via gavage after 0.5 to 24 hrs by LC-MS/MS analysis; format: ADME, organism-based; conditions: in vivo
[23] = Drug uptake in pre-cannulated Sprague-Dawley rat kidney at 10 mg/kg administered via oral gavage after 24 hrs by LC-MS/MS analysis; format: ADME, organism-based; conditions: read-out: Drug uptake; method in brief: as §1
[24] = Cmax in pre-cannulated Sprague-Dawley rat at 10 mg/kg administered via oral gavage after 0.5 to 24 hrs by LC-MS/MS analysis; format: ADME, organism-based; design: dose 10 mg/kg, route oral; conditions: in vivo; method in brief: as §2
[25] = AUC(0 to t) in pre-cannulated Sprague-Dawley rat at 2 mg/kg, iv after […] to 8 hrs by LC-MS/MS analysis; format: ADME, organism-based; design: time upper 8 hr, dose 2 mg/kg, route intravenous; conditions: in vivo; method in brief: as §3
LNCaP = experiment: Cytotoxicity against human LNCAP cells assessed as reduction in cell viability after 24 hrs by WST-1 assay; format: functional, cell-based; method in brief: as §4
[26] = Drug uptake in tumor of human PC3 cells xenografted in athymic NCr-nu/nu mouse at 30 mg/kg, qd administered via oral gavage measured 24 hrs post last dose by LC-MS/MS analysis; format: ADME, organism-based, Neoplasm, PC-3; conditions: read-out: Drug uptake; method in brief: as §6
Plasma [27] = experiment: Drug uptake in pre-cannulated Sprague-Dawley rat plasma at 10 mg/kg administered via oral gavage after 2 hrs by LC-MS/MS analysis; format: ADME, organism-based; conditions: in vivo; method in brief: as §2
Mus musculus [28] = experiment: Toxicity in athymic NCr-nu/nu mouse xenografted with human PC3 cells assessed as change in body weight at 30 mg/kg administered via oral gavage measured every 2 to 3 days; format: organism-based, PC-3; conditions: in vivo; method in brief: as §5
[29] = Lipophilicity, log P of the compound; format: physicochemical; conditions: octanol/water

SMILES	concentration at 24 h [1]	half-life [2]	Tmax [3]	Tmax [4]	IC50 [5]	IC90 [5]	AUC(0-t) [6]	TGI (PC-3 [7])	clearance [8]	concentration at 24 h [9]	concentration at 24 h [10]	Activity (Mus musculus [13])	Cmax [14]	half-life [15]	logD at 100 µM [16]	concentration at 24 h [18]	concentration at 24 h [19]	concentration at 24 h [21]	bioavailability [22]	concentration at 24 h [23]	other results
CCCCCCCCCCCCC[C@H](O)C[C@H](O)[C@H](C)N [ENIGMOL]	0.766 µM	8.3 h	4.8 min	8 h	12.1 µM	14 µM	0.832 µM·h	Active	76.2 mL/min/kg	1.6 µM	0.041 µM	Non-toxic	2.45 µM	4 h	3.5	1.06 µM	3.25 µM	5.34 µM	11%	1.35 µM	Drug uptake (Plasma [11]): Not Active; concentration at 24 h [12]: 1.05 µM; Activity (Mus musculus [17]): Non-toxic; TGI (PC-3 [20]): inactive; Cmax [24]: 0.0846 µM; AUC(0-t) [25]: 1.45 µM·h; IC50 (LNCaP): 11.7 µM; IC90 (LNCaP): 19.6 µM
CCCCCCCCCCCCC(F)(F)[C@H](O)C[C@H](O)[C@H](C)N	6.94 µM	9.9 h	4.8 min	8 h	11.7 µM	15.3 µM	1.47 µM·h	Active	34 mL/min/kg	23.6 µM	0.936 µM	Non-toxic	4.4 µM	5.7 h	1.73	9.29 µM	16.1 µM	44.5 µM	10%	14.8 µM	concentration at 24 h [26]: 62 µM; Drug uptake (Plasma [27]): Not Active; Activity (Mus musculus [28]): Non-toxic; Cmax [24]: 0.119 µM; AUC(0-t) [25]: 2.91 µM·h; IC50 (LNCaP): 13.4 µM; IC90 (LNCaP): 16.7 µM
OC(F)(F)CF	–	–	–	–	–	–	–	–	–	–	–	–	–	–	–	–	–	–	–	–	logP [29]: 0.36
C[C@H](N)[C@@H](O)C[C@@H](O)CCCCCCCCCCCCC(F)(F)F	3.46 µM	5.5 h	4.8 min	12 h	21.4 µM	24.4 µM	2.34 µM·h	inactive	136 mL/min/kg	25.3 µM	0.153 µM	11.6%	1.68 µM	1.3 h	3.24	1.94 µM	6.01 µM	18.7 µM	68%	4.74 µM	Drug uptake (Plasma [11]): Not Active; concentration at 24 h [12]: 3.23 µM; Activity (Mus musculus [17]): Non-toxic; TGI (PC-3 [20]): inactive; Cmax [24]: 0.193 µM; AUC(0-t) [25]: 0.688 µM·h; IC50 (LNCaP): 11.3 µM; IC90 (LNCaP): 19.2 µM
CCCCCC(O)C(F)(F)F (stereo not given)	–	–	–	–	–	–	–	–	–	–	–	–	–	–	–	–	–	–	–	–	logP [29]: 1.14
